Data published in ChEMBL document CHEMBL5149991 (J Med Chem, 2021).

Legend:
[1] = target: T1, Histamine H3 receptor (Homo sapiens, UniProt Q9Y5N1); assay: Displacement of [3H]UR-PI294 from human histamine H3 receptor stably expressed in baculovirus infected Sf9 cell membrane co-expressing G-alphai2 and G-beta1gamma2 incubated for 60 mins by scintillation counting analysis; type: cell membranes
How it was run: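 hH3R + Gαi2 + Gβ1γ2 expressed in Sf9 membranes. […] Mean ± SEM from N independent experiments in triplicate.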

[2] = target: Histamine H4 receptor (Homo sapiens, UniProt Q9H3N8)
[3] = target: Histamine H1 receptor (Homo sapiens, UniProt P35367)
[4] = target: T2, Histamine H2 receptor (Homo sapiens, UniProt P25021); assay: Displacement of [3H]UR-DE257 from human histamine H2 receptor stably expressed in baculovirus infected Sf9 cell membrane co-expressing RG-Salpha S incubated for 60 mins by scintillation counting analysis; type: cell membranes
[5] = Chemical stability in pH 7.4 buffer measured at 0 to 2 weeks by HPLC analysis; type: physicochemical; details: time 0-2 weeks
[6] = target: T1, Histamine H3 receptor
[7] = target: T3, D(3) dopamine receptor (Homo sapiens, UniProt P35462); assay: Displacement of [3H]N-methylspiperone from human D3 receptor stably expressed in HEK293T cells co-expressing luciferase and CEK incubated for 140 mins by radioligand competition binding based assay; type: cell-based
[8] = target: T4, D(2) dopamine receptor (Homo sapiens, UniProt P14416); type: functional, cell-based, HEK293T;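 further: agonist mode, β-arrestin2 recruitment to the human D2 long isoform stably expressed in HEK293T cells, read by split luciferase complementation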
[9] = target: T2, Histamine H2 receptor; assay: Agonist activity at human histamine H2 receptor stably expressed in HEK293T cells co-expressing ARRB2 incubated for 60 mins by beta-arrestin2 recruitment assay; type: functional, cell-based
[10] = target: T4, D(2) dopamine receptor; assay: Displacement of [3H]N-methylspiperone from human D2 long receptor stably expressed in HEK293T cells co-expressing luciferase and CEK incubated for 140 mins by radioligand competition binding based assay; type: cell-based
[11] = target: T3, D(3) dopamine receptor; assay: Agonist activity at human D3 receptor stably expressed in HEK293T cells co-expressing ElucN-betaarr2 hD3R-ElucC by beta-arrestin2 recruitment assay; type: functional, cell-based
[12] = target: T2, Histamine H2 receptor; assay: Agonist activity at human histamine H2 receptor stably expressed in HEK293T cells co-expressing NlucN-mGs/hH2R-NlucC assessed as induction of mini-Gs protein recruitment using furimazine as substrate measured for 45 mins by luminescence assay

Chain of Histamine H4 receptor (Q9H3N8 whole entry): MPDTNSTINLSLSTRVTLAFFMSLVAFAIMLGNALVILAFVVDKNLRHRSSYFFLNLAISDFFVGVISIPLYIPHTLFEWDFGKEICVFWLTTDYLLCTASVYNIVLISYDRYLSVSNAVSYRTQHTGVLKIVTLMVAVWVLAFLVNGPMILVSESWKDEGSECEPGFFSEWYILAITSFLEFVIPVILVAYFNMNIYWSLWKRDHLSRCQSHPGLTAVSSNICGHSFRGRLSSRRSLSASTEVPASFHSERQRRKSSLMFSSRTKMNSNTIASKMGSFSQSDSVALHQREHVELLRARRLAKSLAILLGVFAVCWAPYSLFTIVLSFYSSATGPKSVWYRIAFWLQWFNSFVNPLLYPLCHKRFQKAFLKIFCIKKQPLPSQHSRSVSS
Chain of Histamine H1 receptor (P35367 whole entry): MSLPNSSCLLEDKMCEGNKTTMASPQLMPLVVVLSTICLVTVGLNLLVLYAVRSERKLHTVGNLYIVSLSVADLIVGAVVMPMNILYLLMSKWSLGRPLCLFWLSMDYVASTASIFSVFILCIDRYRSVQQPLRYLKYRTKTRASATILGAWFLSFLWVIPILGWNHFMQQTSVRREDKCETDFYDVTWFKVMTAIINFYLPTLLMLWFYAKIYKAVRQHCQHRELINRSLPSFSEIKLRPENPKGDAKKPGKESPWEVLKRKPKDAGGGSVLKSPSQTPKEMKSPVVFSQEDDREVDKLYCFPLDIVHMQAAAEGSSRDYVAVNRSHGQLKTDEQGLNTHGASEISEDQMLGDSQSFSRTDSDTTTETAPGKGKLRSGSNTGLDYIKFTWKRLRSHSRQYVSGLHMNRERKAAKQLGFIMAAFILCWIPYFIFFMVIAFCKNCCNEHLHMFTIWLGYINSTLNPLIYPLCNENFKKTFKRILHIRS
T2 sequence (P25021 whole entry): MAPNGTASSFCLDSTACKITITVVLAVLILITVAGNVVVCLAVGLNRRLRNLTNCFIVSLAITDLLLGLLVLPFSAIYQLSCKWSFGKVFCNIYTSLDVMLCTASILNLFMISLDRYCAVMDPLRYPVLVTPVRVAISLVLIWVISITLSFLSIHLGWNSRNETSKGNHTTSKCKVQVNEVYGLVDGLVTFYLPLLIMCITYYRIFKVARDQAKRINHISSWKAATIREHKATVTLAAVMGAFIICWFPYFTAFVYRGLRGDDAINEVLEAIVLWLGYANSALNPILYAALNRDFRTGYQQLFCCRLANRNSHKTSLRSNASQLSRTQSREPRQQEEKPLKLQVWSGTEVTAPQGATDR
T3 sequence (P35462 whole entry, canonical isoform): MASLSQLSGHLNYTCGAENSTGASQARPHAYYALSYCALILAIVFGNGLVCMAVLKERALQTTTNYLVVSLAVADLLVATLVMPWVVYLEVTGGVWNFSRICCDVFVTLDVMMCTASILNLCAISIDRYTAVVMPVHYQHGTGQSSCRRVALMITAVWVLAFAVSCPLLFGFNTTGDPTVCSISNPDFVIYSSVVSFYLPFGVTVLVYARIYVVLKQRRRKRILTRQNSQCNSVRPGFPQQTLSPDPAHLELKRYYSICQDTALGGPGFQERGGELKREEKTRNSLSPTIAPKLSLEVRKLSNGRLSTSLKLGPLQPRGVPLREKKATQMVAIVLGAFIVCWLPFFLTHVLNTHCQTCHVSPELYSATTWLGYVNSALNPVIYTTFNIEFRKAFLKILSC
T4 sequence (P14416 whole entry, canonical isoform): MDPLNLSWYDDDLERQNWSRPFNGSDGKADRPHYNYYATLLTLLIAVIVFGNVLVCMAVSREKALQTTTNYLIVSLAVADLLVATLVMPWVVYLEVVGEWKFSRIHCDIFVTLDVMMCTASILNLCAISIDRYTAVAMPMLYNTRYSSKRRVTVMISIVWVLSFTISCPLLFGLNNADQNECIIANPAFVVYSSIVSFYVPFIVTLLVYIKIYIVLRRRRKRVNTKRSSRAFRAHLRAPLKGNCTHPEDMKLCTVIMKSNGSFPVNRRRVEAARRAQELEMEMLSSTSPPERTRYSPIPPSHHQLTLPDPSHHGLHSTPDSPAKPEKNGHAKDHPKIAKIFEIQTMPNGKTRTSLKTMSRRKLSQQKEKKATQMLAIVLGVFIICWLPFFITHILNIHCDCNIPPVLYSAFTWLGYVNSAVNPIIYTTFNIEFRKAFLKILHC
T1 sequence (Q9Y5N1 whole entry): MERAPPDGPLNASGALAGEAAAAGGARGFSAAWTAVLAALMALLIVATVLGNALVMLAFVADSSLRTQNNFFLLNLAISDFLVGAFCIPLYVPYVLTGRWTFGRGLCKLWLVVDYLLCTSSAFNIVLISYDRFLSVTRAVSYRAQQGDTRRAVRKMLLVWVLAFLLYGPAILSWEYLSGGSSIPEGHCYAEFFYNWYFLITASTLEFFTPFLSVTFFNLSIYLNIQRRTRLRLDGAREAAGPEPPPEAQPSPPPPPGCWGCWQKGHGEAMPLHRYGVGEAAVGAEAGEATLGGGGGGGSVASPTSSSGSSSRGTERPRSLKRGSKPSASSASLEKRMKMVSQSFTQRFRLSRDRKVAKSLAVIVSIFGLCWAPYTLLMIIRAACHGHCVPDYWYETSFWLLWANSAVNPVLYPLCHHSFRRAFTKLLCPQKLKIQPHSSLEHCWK

Structure (SMILES)	Ki [1]	Kd [2]	Ki [2]	Kd [3]	Ki [3]	Ki [4]	Stability [5]	Kd [6]	Ki [6]	Ki [7]	EC50 [8]	EC50 [9]	Ki [10]	EC50 [11]	EC50 [12]
Cc1nnc(CCCN/C(N)=N/C(=O)NCc2ccccc2)s1	> 10000 nM	16 nM	> 10000 nM	4.5 nM	10700 nM	5620 nM									
Cc1nc(N)sc1-c1ccc(N/C(N)=N/C(=O)NCC(C)C2CCCCC2)cc1 (stereo unspecified)	5620 nM	16 nM	7760 nM	4.5 nM	2880 nM	309 nM									
Cc1nc(N)oc1CCCN/C(N)=N/C(=O)NCC(C)C1CCCCC1.O=C(O)C(F)(F)F.O=C(O)C(F)(F)F (stereo unspecified)	8320 nM	16 nM	7590 nM	4.5 nM	6030 nM	245 nM	Stable								
NCCCCCCCCNC(=O)/N=C(\N)NCCCc1nnc(N)s1	> 10000 nM	16 nM	> 10000 nM	4.5 nM	525 nM	33.1 nM									
Cc1nnc(CCCN/C(N)=N/C(=O)NCCCCCCCCN)s1	11700 nM	16 nM	> 10000 nM	4.5 nM	309 nM	1820 nM									
CCCCCNC(=O)/N=C(\N)Nc1cccc(-c2sc(N)nc2C)c1.O=C(O)C(F)(F)F.O=C(O)C(F)(F)F	9550 nM	16 nM	7410 nM	4.5 nM	6610 nM	191 nM	Stable								
Cc1nc(N)sc1-c1cccc(N/C(N)=N/C(=O)NCCCCCCNC(=O)/N=C(\N)Nc2cccc(-c3sc(N)nc3C)c2)c1	708 nM	16 nM	2340 nM	4.5 nM	1450 nM	380 nM									
Cc1ccc(CC(C)CNC(=O)/N=C(\N)NCC2CCc3nc(N)sc3C2)cc1 (stereo unspecified)		16 nM	3390 nM	4.5 nM	182 nM	107 nM		3 nM	1950 nM						
Cc1nc(N)sc1-c1cccc(N/C(N)=N/C(=O)NCC(C)CCCc2ccccc2)c1 (stereo unspecified)	10700 nM	16 nM	7080 nM	4.5 nM	13200 nM	234 nM									
CCCCCNC(=O)/N=C(/N)NCCCc1nnc(C)s1.O=C(O)C(F)(F)F	> 10000 nM	16 nM	> 10000 nM	4.5 nM	> 10000 nM	2190 nM	Stable								
C[C@@H](NC(=O)/N=C(\N)NCCCc1c[nH]cn1)c1ccccc1	1.7 nM	16 nM	8.51 nM	4.5 nM	3980 nM	6.17 nM									
CCCCCNC(=O)/N=C(\N)Nc1ccc(-c2sc(N)nc2C)cc1.O=C(O)C(F)(F)F.O=C(O)C(F)(F)F	11500 nM	16 nM	7760 nM	4.5 nM	3720 nM	457 nM	Stable	3 nM	11500 nM						
Cc1ccc(CC(C)CNC(=O)/N=C(\N)Nc2cccc(-c3sc(N)nc3C)c2)cc1 (stereo unspecified)	12900 nM	16 nM	7410 nM	4.5 nM	5250 nM	234 nM									
Cc1ccc(CC(C)CNC(=O)/N=C(\N)NCCCc2cnc(N)s2)cc1 (stereo unspecified)	4790 nM	16 nM	4470 nM	4.5 nM	2510 nM	64.6 nM				229 nM	4470 nM	234 nM	490 nM	1050 nM	77.6 nM
CC(CCCc1ccccc1)CNC(=O)/N=C(\N)NCCCc1nnc(N)s1 (stereo unspecified)	3980 nM	16 nM	4900 nM	4.5 nM	5130 nM					324 nM			447 nM	468 nM	
Cc1ccc(CC(C)CNC(=O)/N=C(\N)Nc2ccc(-c3sc(N)nc3C)cc2)cc1 (stereo unspecified)	8320 nM	16 nM	6310 nM	4.5 nM	1820 nM	331 nM		3 nM	8320 nM						
CCCCCNC(=O)/N=C(\N)NCCCc1cnc(N)s1.O=C(O)C(F)(F)F.O=C(O)C(F)(F)F	> 10000 nM	16 nM	> 10000 nM	4.5 nM	9550 nM	22.9 nM	Stable					56.2 nM			6.03 nM

Structure (SMILES)	Ki [1]	Kd [2]	Ki [2]	Kd [3]	Ki [3]	Ki [4]	Stability [5]	Kd [6]	Ki [6]	Ki [7]	EC50 [8]	EC50 [9]	Ki [10]	EC50 [11]	EC50 [12]
Cc1nc(N)sc1-c1ccc(N/C(N)=N/C(=O)NCc2ccccc2)cc1	8510 nM	16 nM	12000 nM	4.5 nM	1290 nM	214 nM		3 nM	8510 nM						
Cc1nc(N)oc1CCCN/C(N)=N/C(=O)NCc1ccccc1	> 10000 nM	16 nM	> 10000 nM	4.5 nM	8910 nM	389 nM									
Cc1nc(N)sc1-c1ccc(N/C(N)=N/C(=O)NC2CCCCC2)cc1	12300 nM	16 nM	6920 nM	4.5 nM	5500 nM	550 nM		3 nM	12300 nM						
N/C(=N\C(=O)NCc1ccccc1)NCCCc1cnc(N)s1	> 10000 nM	16 nM	> 10000 nM	4.5 nM	5620 nM	26.9 nM				74.1 nM	3390 nM	49 nM	4570 nM	67.6 nM	4.9 nM
Cc1nc(N)sc1-c1ccc(N/C(N)=N/C(=O)NCCCCCCNC(=O)/N=C(\N)Nc2ccc(-c3sc(N)nc3C)cc2)cc1	1950 nM	16 nM	2140 nM	4.5 nM	2140 nM	347 nM									
CCCN[C@H]1CCc2nc(N)sc2C1 [PRAMIPEXOLE]		16 nM		4.5 nM		13800 nM									166 nM
Cc1nc(N)sc1-c1ccc(N/C(N)=N/C(=O)NCC(C)CCCc2ccccc2)cc1 (stereo unspecified)	7940 nM	16 nM	6030 nM	4.5 nM	7590 nM	316 nM		3 nM	7940 nM						
CCCCCNC(=O)/N=C(\N)NCC1CCc2nc(N)sc2C1.O=C(O)C(F)(F)F.O=C(O)C(F)(F)F (stereo unspecified)	6610 nM	16 nM	5890 nM	4.5 nM	5250 nM	155 nM	Stable	3 nM	6610 nM						
Cc1ccc(CC(C)CNC(=O)/N=C(\N)NCCCc2nnc(N)o2)cc1 (stereo unspecified)	9120 nM	16 nM	> 10000 nM	4.5 nM	2690 nM	676 nM									
Cc1nc(N)sc1-c1cccc(N/C(N)=N/C(=O)NCc2ccccc2)c1	> 10000 nM	16 nM	> 10000 nM	4.5 nM	7240 nM	302 nM									
CC(CCCc1ccccc1)CNC(=O)/N=C(\N)NCC1CCc2nc(N)sc2C1 (stereo unspecified)	1740 nM	16 nM	4070 nM	4.5 nM	3890 nM	110 nM		3 nM	1740 nM						
CCCCCCNC(=O)/N=C(\N)NCCCc1nnc(N)o1.O=C(O)C(F)(F)F.O=C(O)C(F)(F)F	> 10000 nM	16 nM	> 10000 nM	4.5 nM	8910 nM	389 nM	Stable								
N/C(=N\C(=O)NCCCCCCCCNC(=O)/N=C(\N)NCCCc1nnc(N)s1)NCCCc1nnc(N)s1	6920 nM	16 nM	8910 nM	4.5 nM	1820 nM	4.79 nM									
N/C(=N\C(=O)NCc1ccccc1)NCC1CCc2nc(N)sc2C1 (stereo unspecified)		16 nM	5890 nM	4.5 nM	3890 nM	302 nM		3 nM	11200 nM						
Cc1nnc(CCCN/C(N)=N/C(=O)NCC(C)C2CCCCC2)s1 (stereo unspecified)		16 nM	> 10000 nM	4.5 nM	7080 nM	1050 nM		3 nM	11500 nM						
C[C@@H](NC(=O)/N=C(\N)NCCCn1cc(CN(C)C)nn1)c1ccccc1	10200 nM	16 nM	> 10000 nM	4.5 nM	> 10000 nM	4470 nM									
